Assay outcomes from PubChem BioAssay.
pPAFAH inh = pPAFAH (human) enzyme inhibition; Q13093; recombinant pPAFAH, FP-rhodamine probe fluorescence polarization; inhibition, % at 3.39 µM; 1.5% of 330,000 active;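 active = inhibition above the mean inhibition across the screen plus 3 SD, cut at about 25% in these data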;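 note: inhibitors block binding of the rhodamine activity-based probe so polarization drops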
UCH37 inh = inhibitors of human deubiquitinating enzyme UCH37; purified proteasome/UCH37, Ub-AMC cleavage fluorescence; inhibition, % (test concentration not listed); 0.33% of 330,000 active;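 active = mean inhibition over replicate wells above about 20%, limit read from the data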
Target sequence (Q9Y5K5 whole entry, looked up): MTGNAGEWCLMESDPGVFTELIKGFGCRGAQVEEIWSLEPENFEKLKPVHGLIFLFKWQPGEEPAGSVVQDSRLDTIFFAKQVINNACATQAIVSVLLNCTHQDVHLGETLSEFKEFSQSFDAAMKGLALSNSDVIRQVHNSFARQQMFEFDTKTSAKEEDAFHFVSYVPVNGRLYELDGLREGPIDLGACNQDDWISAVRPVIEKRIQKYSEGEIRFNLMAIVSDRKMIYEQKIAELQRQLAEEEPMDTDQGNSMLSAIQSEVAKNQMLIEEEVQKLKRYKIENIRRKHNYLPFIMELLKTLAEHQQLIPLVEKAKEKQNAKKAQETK
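Material: human UCH37 enzyme supplied as purified proteasome complex / Amount: 0.15 nM proteasome as dispensed / Buffer or medium: pH 7.4 Tris-HCl (50 mM) with ovalbumin, ATP-MgCl2, DTT / Times: preincubation 30 min, reaction 25 min, room temperature / Technique: AMC fluorescence from Ub-AMC cleavage, excitation 355 nm, emission 460 nm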
PAFAH2 FP inh = PAFAH2 (human) inhibition. Q99487. recombinant PAFAH2, FP-rhodamine activity probe, fluorescence polarization. inhibition, % at 3.39 µM. 0.99% of 340,000 active. AID 492956;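 active = inhibition above the mean over all tested compounds plus 3 SD, cut at about 30% in these data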;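 note: inhibitors block probe labeling of enzyme so polarization drops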
GRIN3A LBD mod = NR3A (human) ligand-binding domain modulation; NR3A LBD differential scanning fluorimetry, Tm shift; 0% = protein alone, 100% = glycine-bound protein; Tm shift relative to glycine control, % at 25 µM; 2.5% of 340,000 active; AID 1259313;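 active = melting temperature shift of at least 10% of the positive control shift, at one fixed dose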
PAFAH1B2 inh = blocks human PAF acetylhydrolase 1b catalytic subunit 2 | P68402 | recombinant PAFAH1B2, FP-rhodamine activity probe, fluorescence polarization | inhibition, % at 3.39 µM | 1.2% of 340,000 active | AID 492953;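 active = inhibition above the mean of all tested compounds plus 3 SD, cut at about 24% in these data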
PAFAH1B3 inh = inhibitors of human PAFAH1B3; recombinant PAFAH1B3, FP-rhodamine probe, fluorescence polarization; inhibition, % at 3.39 µM; 0.28% of 340,000 active;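 active = inhibition above the screen-wide average of all tested compounds plus 3 SD, cut at about 25% in these data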
pPAFAH FP conf = pPAFAH (human) inhibition, confirmed. shares compounds with pPAFAH inh. inhibition, % at 3.39 µM. recombinant pPAFAH, FP-Rh probe fluorescence polarization. AID 463230. 72% of 2,300 active;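 active = mean inhibition of the triplicate above the hit cutoff set for the earlier primary screen, cut at about 25% in these data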
Hits are given with their value; 0 = inactive; - = not tested or not shown. This is a sample that favours compounds with a hit; in the whole collection about 4.8% have one here.

SMILES	pPAFAH inh	UCH37 inh	PAFAH2 FP inh	GRIN3A LBD mod	PAFAH1B2 inh	PAFAH1B3 inh	pPAFAH FP conf
Cc1ccc(NC(=O)COc2cccc(/C=C3\SC(=S)N(CCC(=O)O)C3=O)c2)cc1Cl	40	0	0	0	0	0	27
CCCC(/C=C/c1ccc(OC(C)=O)cc1)=C1/c2ccccc2C(=O)N1c1ccccc1	0	0	0	0	0	0	-
COc1ccc(C=NNc2ccc(C(=O)O)cc2)c(OC)c1OC	-	0	-	-	-	-	-
Cc1ccccc1NC(=O)c1sc2nc3c(c(-c4ccco4)c2c1N)CCC3	36	0	0	0	0	0	0
Nc1cc(-c2nn[nH]n2)ccc1F	43	0	0	0	0	0	0
COc1ccc(-c2cc(=O)oc3c(O)c(O)ccc23)cc1	43	0	0	29	0	0	80
N#CCCN(C(=O)COC(=O)c1ccc(S(=O)(=O)Nc2ccccc2)cc1)c1ccccc1	35	0	0	0	0	0	0
CS(=O)(=O)Nc1ccccc1C(=O)Nc1cccc(Cl)c1	0	0	0	0	0	0	-
COc1ccc(Cl)cc1NC(=O)CSc1sc2c(O)cc(=O)[nH]c2c1C#N	0	0	0	0	0	0	-
Cc1ccc(N=Cc2cccc(O)c2O)c(C)c1	37	0	0	-	0	0	0
CN(C)c1ccc(N2C(=O)CSC2=S)cc1	37	0	0	0	0	0	0
COc1cc([C@@H]2CC=C(C(=O)O)[C@H](c3cccc(Cl)c3)N2S(=O)(=O)c2ccc(C)cc2)cc(OC)c1OC	0	0	0	0	0	0	-
Cc1ccc(C2(C)NC(=O)N(CC(=O)c3ccc4c(c3)OCCO4)C2=O)cc1 (centres undefined)	0	0	0	0	0	0	-
CC(NCC(=O)NC(=O)NC1CCCC1)c1ccc(Cl)cc1Cl (centres undefined)	58.1	0	0	0	0	0	0
O=C(NNC(=O)c1ccccc1OCc1ccccc1)c1ccccc1O	-	0	0	0	0	0	-
CN(C(=S)NC(=O)C1CC1)c1ccc(O)cc1	61.4	0	0	0	0	0	0
Cc1ccc(-c2nn(-c3ccccc3)cc2C=Nn2c(-c3ccncc3)n[nH]c2=S)cc1	-	0	-	-	-	-	-
CCOC(=O)C(=NNc1cc(Cl)ccc1Cl)N1CCOCC1	-	0	-	-	-	-	-
C=CCOc1c(Br)cc(C=Nn2c(CC)n[nH]c2=S)cc1Br	-	0	-	-	-	-	-
CCC(C)N(C(=O)COC(=O)c1cc([N+](=O)[O-])ccc1N1CCOCC1)C1CCS(=O)(=O)C1 (centres undefined)	40	0	0	0	0	0	0
N#C/C(=N\Nc1ccc(Cl)c(Cl)c1)C(=O)C1CC1	41	-	-	12	-	-	40
CCCn1nc([N+](=O)[O-])c(C(C#N)c2nc3ccccc3s2)c(Cl)c1=O (centres undefined)	56	0	60	0	0	0	51
CC(=NNC(=O)Cc1ccc(Cl)c(Cl)c1)c1cccnc1	-	0	-	-	-	-	-
COc1cc(C2CC(=O)N3CN(Cc4ccco4)CSC3=C2C#N)ccc1OCc1ccccc1 (centres undefined)	36	0	0	0	0	0	0
O=S(=O)(Nc1ccc(O)c(Sc2nc3ccccc3s2)c1)c1ccc(F)cc1	52	0	0	0	0	0	40
SMILES	pPAFAH inh	UCH37 inh	PAFAH2 FP inh	GRIN3A LBD mod	PAFAH1B2 inh	PAFAH1B3 inh	pPAFAH FP conf
CCCCNC(=O)c1ccc2nc(-c3ccco3)c(-c3ccco3)nc2c1	61	0	0	0	0	0	0
Cc1ccc(S(=O)(=O)Nc2ccc3c(c2)nc(CCN2CCN(c4ccccn4)CC2)n3C)cc1	0	0	0	0	0	0	-
COc1ccccc1N1C(=O)c2ccc(C(=O)Nc3nccs3)cc2C1=O	43	0	-	0	-	-	0
Cc1ccc(NC(=O)Nc2ccon2)cc1Cl	0	0	0	0	0	0	-
CCOC(=O)c1cc(C#N)c(SCC(N)=O)[nH]c1=O	51	0	0	0	0	0	0
O=C(NN=Cc1ccccc1)c1ccccc1-n1cccc1	-	0	-	-	-	-	-
COC(=O)c1ccccc1NC(=O)CCC(=O)N1CCSc2ccccc21	41	0	0	0	0	0	0
